This is an account of results in publication PMC8332596 (Clinical Pharmacokinetics, 2021).

Data set [1] can be described thus: Safety and tolerability after a single subcutaneous dose of tirzepatide 5 mg. It counts as in vivo, human. To be noted: single 5 mg SC. Summed up:
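Open-label phase I single-dose study in adults aged 18–85 y with BMI 19.0–40.0 kg/m2, grouped by MDRD eGFR. ESRD subjects were dialysed on high-flux polysulfone membranes. AEs were recorded at screening and on days 1, 2, 3, 4, 5, 8, 15 and ≥28. Glucose was checked predose, at 12–336 h and on day ≥28, with hypoglycaemia defined per ADA guidance. ISRs were assessed to 48 h. Labs (incl. amylase/lipase), vitals and ECGs were taken at set visits.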

Data set [2] is classed as in vivo, human. To be noted: single 5 mg SC; for tmax median of differences (90% CI): Hodges–Lehmann; for tmax: median (range). Summed up: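 Single SC 5 mg dose given on day 1. Plasma was drawn predose and at 8, 12, 24, 48, 72, 96, 168, 336 and 648 h, then stored at about −70 °C. Drug was immunoprecipitated and quantified by LC–high-resolution MS (HESI, positive ion) over 2.00–500.00 ng/mL. Noncompartmental analysis used actual times, trapezoidal AUClast and log-linear λz. Log AUC/Cmax ratios versus control came from ANOVA with 90% CI; tmax by Hodges–Lehmann.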

The nature of data set [3]: Immunogenicity: antidrug antibodies in serum. Format: in vivo, human. To be noted: single 5 mg SC, maximum of 30 days of ADA monitoring postdose.
The conditions of data set [4]: dose range 0.5 to 15 mg, single-dose levels and steady state; cited from earlier work.
The conditions of data set [5]: cited from earlier work.
For data set [6] the following is noted: once-weekly dulaglutide 1.5 mg; patients with T2D; cited from earlier work.
Setting [7] is: moderate renal impairment, N = 8.
Where [8] appears, read: mild-to-moderate renal impairment.

Where two headings read alike, the source gives them in different places. Bounds are passed on as bounds.

For `CC[C@H](C)[C@H](NC(=O)[C@H](CC(C)C)NC(=O)[C@H](Cc1c[nH]c2ccccc12)NC(=O)[C@H](CCC(N)=O)NC(=O)[C@@H](NC(=O)[C@H](Cc1ccccc1)NC(=O)[C@H](C)NC(=O)[C@H](CCCCNC(=O)COCCOCCNC(=O)COCCOCCNC(=O)CC[C@H](NC(=O)CCCCCCCCCCCCCCCCCCC(=O)O)C(=O)O)NC(=O)[C@H](CCC(N)=O)NC(=O)[C@H](C)NC(=O)[C@@H](NC(=O)[C@H](CCCCN)NC(=O)[C@H](CC(=O)O)NC(=O)[C@H](CC(C)C)NC(=O)C(C)(C)NC(=O)[C@@H](NC(=O)[C@H](CO)NC(=O)[C@H](Cc1ccc(O)cc1)NC(=O)[C@H](CC(=O)O)NC(=O)[C@H](CO)NC(=O)[C@@H](NC(=O)[C@H](Cc1ccccc1)NC(=O)[C@@H](NC(=O)CNC(=O)[C@H](CCC(=O)O)NC(=O)C(C)(C)NC(=O)[C@@H](N)Cc1ccc(O)cc1)[C@@H](C)O)[C@@H](C)O)[C@@H](C)CC)[C@@H](C)CC)C(C)C)C(=O)N[C@@H](C)C(=O)NCC(=O)NCC(=O)N1CCC[C@H]1C(=O)N[C@@H](CO)C(=O)N[C@@H](CO)C(=O)NCC(=O)N[C@@H](C)C(=O)N1CCC[C@H]1C(=O)N1CCC[C@H]1C(=O)N1CCC[C@H]1C(=O)N[C@@H](CO)C(N)=O` [tirzepatide], the “number of subjects with AEs related to tirzepatide” value (“number of subjects with AEs related” below) in data set [1] (ESRD group (37.5%)) was determined as 3. Further, in data set [1] (ESRD, N = 8), the Abdominal distention is 0 (0.0) n (%), the Back pain was 0 (0.0) n (%), the Deaths is recorded as 0 (0.0) n (%) and the Diarrhea is listed as 0 (0.0) n (%). Moreover, in data set [1] (ESRD, N = 8), the Headache was 0 (0.0) n (%), the Nausea is on record as 1 (12.5) n (%), the “Serious AEs” value is given as 0 (0.0) n (%) and the “Treatment-emergent AEs” value is listed as 3 (37.5) n (%). In addition, the Vomiting in data set [1] (ESRD, N = 8) is reported as 2 (25.0) n (%). Also, in data set [1] (all groups), the “alterations in laboratory, vital signs values, ECGs, or blood glucose monitoring” value is given as “no clinically significant alterations” and the severe hypoglycemic events result was “no severe hypoglycemic events”. In data set [1] (all groups, 45 subjects), the “discontinuations due to AEs, serious AEs, deaths” value is reported as “No discontinuations due to AEs, serious AEs, or deaths”. In addition, in data set [1] (all treatment groups), the tolerability entry was “well-tolerated”. The “injection-site reactions (ISRs)” value in data set [1] (assessed predose and 0, 6, 12, 24, 48 h postdose) is “No ISRs were reported”. In data set [1] (control group (7.1%)), the “number of subjects with AEs related” value is given as 1. In data set [1] (mild renal impairment group (37.5%)), the “number of subjects with AEs related” value was 3. In addition, in data set [1] (mild renal impairment, N = 8), the Abdominal distention is on record as 0 (0.0) n (%), the Back pain was 1 (12.5) n (%), the Deaths is 0 (0.0) n (%) and the Diarrhea is on record as 1 (12.5) n (%). In data set [1] (mild renal impairment, N = 8), the Headache was 0 (0.0) n (%), the Nausea is 1 (12.5) n (%), the “Serious AEs” value is recorded as 0 (0.0) n (%) and the “Treatment-emergent AEs” value was 3 (37.5) n (%). Besides, the Vomiting in data set [1] (mild renal impairment, N = 8) is 0 (0.0) n (%). Besides, the “number of subjects with AEs related” value in data set [1] (moderate renal impairment group (37.5%)) is 3. In data set [1] (setting [7]), the Abdominal distention is on record as 1 (12.5) n (%), the Back pain was 1 (12.5) n (%), the Deaths is on record as 0 (0.0) n (%) and the Diarrhea was 1 (12.5) n (%). Further, in data set [1] (setting [7]), the Headache is listed as 0 (0.0) n (%), the Nausea was 0 (0.0) n (%), the “Serious AEs” value is 0 (0.0) n (%) and the “Treatment-emergent AEs” value is reported as 3 (37.5) n (%). In data set [1] (setting [7]), the Vomiting is 0 (0.0) n (%). Moreover, in data set [1] (normal renal function, N = 14), the Abdominal distention is 0 (0.0) n (%), the Back pain was 0 (0.0) n (%), the Deaths is listed as 0 (0.0) n (%) and the Diarrhea is 0 (0.0) n (%). In data set [1] (normal renal function, N = 14), the Headache is 1 (7.1) n (%), the Nausea is 0 (0.0) n (%), the “Serious AEs” value was 0 (0.0) n (%) and the “Treatment-emergent AEs” value is reported as 1 (7.1) n (%). In addition, the Vomiting in data set [1] (normal renal function, N = 14) is on record as 0 (0.0) n (%). The “treatment-related AEs” value in data set [1] (severe renal impairment group) is listed as “No treatment-related AEs were reported”. For the same compound, in data set [1] (severe renal impairment, N = 7), the Abdominal distention was 0 (0.0) n (%), the Back pain is 0 (0.0) n (%), the Deaths is 0 (0.0) n (%) and the Diarrhea is 0 (0.0) n (%). Besides, in data set [1] (severe renal impairment, N = 7), the Headache is 0 (0.0) n (%), the Nausea is reported as 0 (0.0) n (%), the “Serious AEs” value was 0 (0.0) n (%) and the “Treatment-emergent AEs” value was 0 (0.0) n (%). Also, the Vomiting in data set [1] (severe renal impairment, N = 7) is 0 (0.0) n (%). Moreover, in data set [2] (human, plasma, sc, 5 mg, t½, ESRD, n = 8, geometric mean (range)), the half-life was 151 h. Besides, in data set [2] (ESRD vs normal renal function), the “tmax median of differences (90% CI)” value was 0.00 h. Further, the tmax in data set [2] (ESRD, n = 8) was 48.00 (24.00–96.00) h. The “relationship between exposure (Cmax, AUClast, AUC∞) and MDRD eGFR” value in data set [2] (linear regression, eGFR as continuous variable) was “did not show a relationship”. The “higher AUClast versus control” value in data set [2] (mild renal impairment group classified by CLCR (Cockcroft–Gault)) is given as 23%. Besides, the “tmax median of differences (90% CI)” value in data set [2] (mild renal impairment vs normal renal function) is on record as 0.00 h. For the same compound, the t½ in data set [2] (mild renal impairment, n = 8, geometric mean (range)) is 121 (94.6–138) h. For the same compound, in data set [2] (mild renal impairment, n = 8), the tmax is reported as 48.00 (12.00–96.00) h. In data set [2] (moderate renal impairment group), the “increase in AUCs versus normal renal function” value is on record as 25–29%. In data set [2] (moderate renal impairment vs control, 90% CI 1.04–1.52), the “geometric mean AUClast higher than control group” value is 25%. The “geometric mean AUC∞ higher than control group” value in data set [2] (moderate renal impairment vs control, 90% CI 1.07–1.56) is 29%. Besides, the “treatment-emergent antidrug antibodies (ADAs)” value in data set [3] is on record as “No treatment-emergent ADAs were detected”. Further, the “dose dependence of PK” value in data set [4] was “linear and dose-proportional”.
Regarding albiglutide, in data set [5] (setting [8]), the “PK versus subjects with normal renal function” value is “not significantly altered”.
In the case of dulaglutide, the “influence of the extent of renal impairment on PK” value in data set [5] is given as “not influenced”. For the same compound, in data set [6], the HbA1c reduction is given as not above 1.1% and the body weight reduction is not above 2.7 kg.
For the compound exenatide, the “PK changes versus subjects with normal renal function” value in data set [5] (subcutaneous, mild-to-moderate renal impairment) was “clinically acceptable”.
liraglutide: the “PK versus subjects with normal renal function” value in data set [5] (setting [8]) was “not significantly altered”.
In the case of lixisenatide, the “differences in PK versus subjects with normal renal function” value in data set [5] (setting [8]) is on record as “no significant differences”. The drug exposure result in data set [5] (severe renal impairment) is “may be increased”.
Take semaglutide: the “impact of renal impairment on plasma PK” value in data set [5] (oral) is “lack of impact”.
